{"source": "ChEMBL document CHEMBL1122293", "about": "“Synthesis, evaluation of chemical reactivity, and murine antineoplastic activity of 2-hydroxy-5-(3,4-dichlorophenyl)-6,7-bis(hydroxymethyl)-2,3-dihydro-1H- pyrrolizine bis(2-propylcarbamate) and 2-acyloxy derivatives as potential water-soluble prodrugs” (J Med Chem, 1983)", "key": {"[1]": {"system": "B16", "test": "Weight difference at 20 mg/kg (ip) against B16 melanocarcinoma in mice", "format": "functional, Mus musculus", "procedure,_shortened": "(§1)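 Female BDF1 mice given ip 0.5 mL of tumor brei (1.0 g tissue per 10 mL). Nine daily ip doses beginning 24 h later, as Klucel suspensions or a water/Tween-80 suspension. Acute toxicity scored day 5; survival read day 60. Cures counted per 10-animal group at day 60; weight difference reported as treated minus control (g).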"}, "[2]": {"system": "P388", "test": "Weight difference at 25 mg/kg (ip)against P388 Lymphocytic Leukemia in mice", "format": "functional, Mus musculus", "procedure,_shortened": "(§2)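 Male CDF1 mice given 6×10^6 leukemia cells ip. Five daily ip doses beginning 24 h later, as Klucel suspension or aqueous solution. Acute toxicity on day 5; survival assessed on day 30. Weight difference reported as treated minus control (g).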"}, "[3]": {"system": "P388", "test": "Median survival time of test animals compared to controls at 12.5 mg/kg (ip) against P388 Lymphocytic Leukemia in mice", "format": "functional, Mus musculus", "procedure,_shortened": "(§3)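 P388 leukemia cells inoculated ip into male CDF1 mice; ip treatment started 24 h later, five daily doses, as Klucel (hydroxypropylcellulose) suspension or aqueous solution. Acute toxicity on day 5. Day-30 median survival of treated versus control mice expressed as % T/C. Weight difference is treated minus control, in grams.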"}, "[4]": {"system": "P388", "test": "Log of the tumor cell population at the end of treatment at 6.25 mg/kg (ip) against P388 Lymphocytic Leukemia in mice", "format": "functional, Mus musculus"}, "[5]": {"system": "P388", "test": "Weight difference at 50 mg/kg (ip)against P388 Lymphocytic Leukemia in mice", "format": "functional, Mus musculus", "procedure,_shortened": "as §2"}, "[6]": {"system": "P388", "test": "Median survival time of test animals compared to controls at 50 mg/kg (ip) against P388 Lymphocytic Leukemia in mice", "format": "functional, Mus musculus", "procedure,_shortened": "(§4)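 P388 leukemia cells were inoculated ip into male CDF1 mice. Treatment began 24 h later, given ip as five daily doses, either as a Klucel (hydroxypropylcellulose) suspension or as an aqueous solution. Acute toxicity was assessed on day 5 and results were read on day 30. The value is median survival of treated versus control mice, as % T/C.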"}, "[7]": {"system": "B16", "test": "Median survival time of test animals compared to controls at 5 mg/kg (ip) against B16 melanocarcinoma in mice", "format": "functional, Mus musculus", "procedure,_shortened": "(§5)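 Female BDF1 mice received B16 tumor brei ip (0.5 mL of 1.0 g tissue per 10 mL). From 24 h later they got nine daily ip doses, suspended in Klucel or water/Tween-80. Acute toxicity was assessed on day 5 and survival was evaluated on day 60. The value is median survival as % T/C, with 10 mice per group and a positive control run in parallel.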"}, "[8]": {"system": "P388", "test": "Weight difference at 6.25 mg/kg (ip)against P388 Lymphocytic Leukemia in mice", "format": "functional, Mus musculus", "procedure,_shortened": "as §2"}, "[9]": {"system": "B16", "test": "Weight difference at 40 mg/kg (ip)against B16 melanocarcinoma in mice", "format": "functional, Mus musculus", "procedure,_shortened": "as §1"}, "[10]": {"system": "B16", "test": "Weight difference at 5 mg/kg (ip)against B16 melanocarcinoma in mice", "format": "functional, Mus musculus", "procedure,_shortened": "as §1"}, "[11]": {"system": "B16", "test": "No. of cures on day 60 at 10 mg/kg (ip) against B16 melanocarcinoma in mice", "format": "functional, Mus musculus", "procedure,_shortened": "as §1"}, "[12]": {"test": "Half life was determined"}, "[13]": {"system": "B16", "test": "Weight difference at 10 mg/kg (ip)against B16 melanocarcinoma in mice", "format": "functional, Mus musculus", "procedure,_shortened": "as §1"}, "[14]": {"system": "P388", "test": "Log of the tumor cell population at the end of treatment at 50 mg/kg (ip) against P388 Lymphocytic Leukemia in mice", "format": "functional, Mus musculus"}, "[15]": {"system": "P388", "test": "Weight difference at 12.5 mg/kg (ip)against P388 Lymphocytic Leukemia in mice", "format": "functional, Mus musculus", "procedure,_shortened": "as §3"}, "[16]": {"system": "B16", "test": "Median survival time of test animals compared to controls at 80 mg/kg (ip) against B16 melanocarcinoma in mice", "format": "functional, Mus musculus", "procedure,_shortened": "as §5"}, "[17]": {"system": "B16", "test": "No. of cures on day 60 at 5 mg/kg (ip) against B16 melanocarcinoma in mice", "format": "functional, Mus musculus", "procedure,_shortened": "as §1"}, "[18]": {"system": "B16", "test": "Median survival time of test animals compared to controls at 20 mg/kg (ip) against B16 melanocarcinoma in mice", "format": "functional, Mus musculus", "procedure,_shortened": "as §5"}, "[19]": {"system": "P388", "test": "Weight difference at 100 mg/kg (ip)against P388 Lymphocytic Leukemia in mice", "format": "functional, Mus musculus", "procedure,_shortened": "as §2"}, "[20]": {"system": "P388", "test": "Median survival time of test animals compared to controls at 100 mg/kg (ip) against P388 Lymphocytic Leukemia in mice", "format": "functional, Mus musculus", "procedure,_shortened": "as §4"}, "[21]": {"system": "P388", "test": "Log of the tumor cell population at the end of treatment at 12.5 mg/kg (ip) against P388 Lymphocytic Leukemia in mice", "format": "functional, Mus musculus"}, "[22]": {"system": "B16", "test": "No. of cures on day 60 at 20 mg/kg (ip) against B16 melanocarcinoma in mice", "format": "functional, Mus musculus", "procedure,_shortened": "as §1"}, "[23]": {"system": "B16", "test": "Weight difference at 80 mg/kg (ip) against B16 melanocarcinoma in mice", "format": "functional, Mus musculus", "procedure,_shortened": "as §1"}, "[24]": {"system": "B16", "test": "Median survival time of test animals compared to controls at 40 mg/kg (ip) against B16 melanocarcinoma in mice", "format": "functional, Mus musculus", "procedure,_shortened": "as §5"}, "[25]": {"system": "P388", "test": "Median survival time of test animals compared to controls at 25 mg/kg (ip) against P388 Lymphocytic Leukemia in mice", "format": "functional, Mus musculus", "procedure,_shortened": "as §4"}, "[26]": {"system": "B16", "test": "Median survival time of test animals compared to controls at 10 mg/kg (ip) against B16 melanocarcinoma in mice", "format": "functional, Mus musculus", "procedure,_shortened": "as §5"}, "[27]": {"test": "Water solubility of the compound", "format": "ADME", "conditions": "read-out: S", "procedure,_shortened": "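Excess bis(carbamate) (30-60 mg) in 2 mL distilled water, vortexed 10 min, filtered through Teflon wool and diluted. UV absorbance read at 291 nm. Concentration from a linear Beer's law calibration made with a salt standard (r = 0.998).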"}, "[28]": {"system": "P388", "test": "Log of the tumor cell population at the end of treatment at 100 mg/kg (ip) against P388 Lymphocytic Leukemia in mice", "format": "functional, Mus musculus"}, "[29]": {"system": "P388", "test": "Log of the tumor cell population at the end of treatment at 25 mg/kg (ip) against P388 Lymphocytic Leukemia in mice", "format": "functional, Mus musculus"}, "[30]": {"system": "B16", "test": "No. of cures on day 60 at 80 mg/kg (ip) against B16 melanocarcinoma in mice", "format": "functional, Mus musculus", "procedure,_shortened": "as §1"}, "[31]": {"system": "P388", "test": "Median survival time of test animals compared to controls at 6.25 mg/kg (ip) against P388 Lymphocytic Leukemia in mice", "format": "functional, Mus musculus", "procedure,_shortened": "as §4"}, "[32]": {"system": "B16", "test": "No. of cures on day 60 at 40 mg/kg (ip) against B16 melanocarcinoma in mice", "format": "functional, Mus musculus", "procedure,_shortened": "as §1"}}}
{"smiles": "CC(C)NC(=O)OCc1c(COC(=O)NC(C)C)c(-c2ccc(Cl)c(Cl)c2)n2c1CC(O)C2", "note": "(configuration not stated)", "values": [{"measurement": "Weight change", "setting": "[1]", "result": 0, "unit": "g"}, {"measurement": "Weight change", "setting": "[2]", "result": -3.8, "unit": "g"}, {"measurement": "T/C", "setting": "[3]", "result": 147, "unit": "%"}, {"measurement": "Log cell kill", "setting": "[4]", "result": 0.08}, {"measurement": "Weight change", "setting": "[5]", "result": -5.6, "unit": "g"}, {"measurement": "T/C", "setting": "[6]", "result": 150, "unit": "%"}, {"measurement": "T/C", "setting": "[7]", "result": 129, "unit": "%"}, {"measurement": "Weight change", "setting": "[8]", "result": -2.1, "unit": "g"}, {"measurement": "Weight change", "setting": "[9]", "result": -0.9, "unit": "g"}, {"measurement": "Weight change", "setting": "[10]", "result": 0.1, "unit": "g"}, {"measurement": "Cures", "setting": "[11]", "result": 0}, {"measurement": "half-life", "setting": "[12]", "result": 31, "unit": "min"}, {"measurement": "Weight change", "setting": "[13]", "result": 0.2, "unit": "g"}, {"measurement": "Log cell kill", "setting": "[14]", "result": 0.85}, {"measurement": "Weight change", "setting": "[15]", "result": -2.7, "unit": "g"}, {"measurement": "T/C", "setting": "[16]", "result": 101, "unit": "%"}, {"measurement": "Cures", "setting": "[17]", "result": 0}, {"measurement": "T/C", "setting": "[18]", "result": 196, "unit": "%"}, {"measurement": "Weight change", "setting": "[19]", "result": -6.3, "unit": "g"}, {"measurement": "T/C", "setting": "[20]", "result": 166, "unit": "%"}, {"measurement": "Log cell kill", "setting": "[21]", "result": 0.62}, {"measurement": "Cures", "setting": "[22]", "result": 0}, {"measurement": "Weight change", "setting": "[23]", "result": -2.4, "unit": "g"}, {"measurement": "T/C", "setting": "[24]", "result": 223, "unit": "%"}, {"measurement": "T/C", "setting": "[25]", "result": 145, "unit": "%"}, {"measurement": "T/C", "setting": "[26]", "result": 143, "unit": "%"}, {"measurement": "solubility", "setting": "[27]", "result": 40.2, "unit": "µM"}, {"measurement": "Log cell kill", "setting": "[28]", "result": 2.16}, {"measurement": "Log cell kill", "setting": "[29]", "result": 0.46}, {"measurement": "Cures", "setting": "[30]", "result": 0}, {"measurement": "T/C", "setting": "[31]", "result": 140, "unit": "%"}, {"measurement": "Cures", "setting": "[32]", "result": 4}]}
